The values that follow come from ChEMBL document CHEMBL1148356, “Synthesis and biological evaluation of 3-heterocyclyl-7,8,9,10-tetrahydro-(7,10-ethano)-1,2,4-triazolo[3,4-a]phthalazines and analogues as subtype-selective inverse agonists for the GABA(A)alpha5 benzodiazepine binding site” (J Med Chem, 2004).

Test [1] has as its target T1, GABA-A receptor; alpha-1/beta-3/gamma-2 (Homo sapiens, UniProt P14867+P18507+P28472).
T1 sequence (P14867 whole entry): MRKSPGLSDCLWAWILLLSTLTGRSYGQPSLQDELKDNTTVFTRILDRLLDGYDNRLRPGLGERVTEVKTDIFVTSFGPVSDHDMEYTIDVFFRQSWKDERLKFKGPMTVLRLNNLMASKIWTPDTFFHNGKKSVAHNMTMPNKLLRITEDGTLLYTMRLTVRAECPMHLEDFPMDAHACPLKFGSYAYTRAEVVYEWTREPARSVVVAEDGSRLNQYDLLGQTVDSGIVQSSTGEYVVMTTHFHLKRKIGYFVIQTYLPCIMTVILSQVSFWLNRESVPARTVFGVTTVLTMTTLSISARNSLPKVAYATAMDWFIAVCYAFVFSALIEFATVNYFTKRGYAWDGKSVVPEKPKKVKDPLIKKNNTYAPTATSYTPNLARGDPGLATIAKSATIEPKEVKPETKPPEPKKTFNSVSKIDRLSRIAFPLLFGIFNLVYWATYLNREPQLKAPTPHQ
T1 sequence (P18507 whole entry): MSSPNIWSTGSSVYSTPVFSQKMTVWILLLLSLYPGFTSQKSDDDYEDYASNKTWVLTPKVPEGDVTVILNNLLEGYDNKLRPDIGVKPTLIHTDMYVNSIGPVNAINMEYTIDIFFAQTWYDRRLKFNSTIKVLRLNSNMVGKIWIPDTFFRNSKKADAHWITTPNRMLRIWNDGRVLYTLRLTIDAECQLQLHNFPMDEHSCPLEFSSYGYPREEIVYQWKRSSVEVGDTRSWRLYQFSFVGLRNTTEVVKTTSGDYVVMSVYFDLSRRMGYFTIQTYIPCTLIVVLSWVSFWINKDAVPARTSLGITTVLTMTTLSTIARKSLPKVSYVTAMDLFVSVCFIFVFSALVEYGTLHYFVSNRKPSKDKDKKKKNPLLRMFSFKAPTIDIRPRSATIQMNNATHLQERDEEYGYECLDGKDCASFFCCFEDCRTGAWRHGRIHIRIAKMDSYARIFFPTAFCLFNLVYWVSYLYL
T1 sequence (P28472 whole entry): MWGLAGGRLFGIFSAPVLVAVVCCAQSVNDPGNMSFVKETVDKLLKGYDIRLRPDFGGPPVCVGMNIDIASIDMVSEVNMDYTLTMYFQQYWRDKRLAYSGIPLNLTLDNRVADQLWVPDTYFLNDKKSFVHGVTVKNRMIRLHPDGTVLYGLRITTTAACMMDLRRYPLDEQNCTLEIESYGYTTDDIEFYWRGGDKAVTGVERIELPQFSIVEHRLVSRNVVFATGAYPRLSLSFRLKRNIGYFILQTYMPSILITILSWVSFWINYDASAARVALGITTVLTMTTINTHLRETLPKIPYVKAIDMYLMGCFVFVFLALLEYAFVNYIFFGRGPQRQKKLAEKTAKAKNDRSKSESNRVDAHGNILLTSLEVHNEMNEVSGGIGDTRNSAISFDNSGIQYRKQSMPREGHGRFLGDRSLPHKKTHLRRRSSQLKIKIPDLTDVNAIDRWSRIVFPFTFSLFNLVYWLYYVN
Nature of the test: Binding affinity towards human alpha-1-beta-3-gamma-2 GABA-A receptor using [3H]Ro-151788 expressed in L(tk-) cells. The test is classed as cell-based.

The target in test [2] is T2, GABA-A receptor; alpha-3/beta-3/gamma-2 (Homo sapiens, UniProt P18507+P28472+P34903).
T2 sequence (P18507 whole entry): T1 sequence (P18507 whole entry)
T2 sequence (P28472 whole entry): T1 sequence (P28472 whole entry)
T2 sequence (P34903 whole entry): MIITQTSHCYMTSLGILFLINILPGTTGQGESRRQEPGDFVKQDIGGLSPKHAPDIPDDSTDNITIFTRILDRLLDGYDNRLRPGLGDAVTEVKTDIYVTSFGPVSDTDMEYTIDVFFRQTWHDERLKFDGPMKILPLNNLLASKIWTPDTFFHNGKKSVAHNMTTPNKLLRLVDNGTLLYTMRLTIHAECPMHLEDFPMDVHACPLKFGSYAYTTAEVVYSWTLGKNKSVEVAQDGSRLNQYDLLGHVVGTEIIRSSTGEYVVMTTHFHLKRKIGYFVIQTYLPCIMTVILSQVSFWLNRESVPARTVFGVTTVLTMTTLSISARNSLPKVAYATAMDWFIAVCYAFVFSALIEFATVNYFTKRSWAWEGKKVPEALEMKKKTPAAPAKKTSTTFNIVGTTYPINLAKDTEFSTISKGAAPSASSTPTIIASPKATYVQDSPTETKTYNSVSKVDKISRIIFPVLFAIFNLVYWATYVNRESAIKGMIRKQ
Nature of the test: Binding affinity towards human gamma-aminobutyric-acid A receptor alpha-3-beta-3-gamma-2 using [3H]Ro-151788 expressed in L(tk-) cells. It counts as cell-based.

In test [3] the target is GABA-A receptor; alpha-5/beta-3/gamma-2 (Homo sapiens) (UniProt P18507+P28472+P31644). In words: Percent change in electrophysiological response in Xenopus oocytes expressing Alpha-5-beta-3-gamma-2 GABA-A receptor. It counts as functional, cell-based. The following applies: Oocyte. An outline of the steps: (§1)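 Two-electrode voltage clamp on Xenopus oocytes injected with human GABA-A subunit cDNAs, 24-72 h expression, perfused with modified Barth's medium at pH 7.5, clamped between -40 and -70 mV. The GABA EC20 was titrated against a 3 mM GABA maximum. […] Result is % change of control current, mean ± SE of ≥4 oocytes.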

Test [4] deals with T3, GABA-A receptor; alpha-5/beta-3/gamma-2 (Homo sapiens, UniProt P18507+P28472+P31644).
T3 sequence (P18507 whole entry): T1 sequence (P18507 whole entry)
T3 sequence (P28472 whole entry): T1 sequence (P28472 whole entry)
T3 sequence (P31644 whole entry): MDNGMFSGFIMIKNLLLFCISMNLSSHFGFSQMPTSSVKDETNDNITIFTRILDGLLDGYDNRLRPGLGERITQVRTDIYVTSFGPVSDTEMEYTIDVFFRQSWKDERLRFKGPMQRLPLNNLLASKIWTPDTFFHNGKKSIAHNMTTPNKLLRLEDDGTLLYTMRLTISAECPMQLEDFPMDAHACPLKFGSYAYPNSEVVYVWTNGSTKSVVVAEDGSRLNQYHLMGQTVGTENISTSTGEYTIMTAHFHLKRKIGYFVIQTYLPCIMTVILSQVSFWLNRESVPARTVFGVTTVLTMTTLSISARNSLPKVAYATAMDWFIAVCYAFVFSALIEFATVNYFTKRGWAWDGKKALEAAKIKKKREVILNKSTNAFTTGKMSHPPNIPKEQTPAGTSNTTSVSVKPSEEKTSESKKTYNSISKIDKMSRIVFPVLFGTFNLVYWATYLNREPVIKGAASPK
Nature of the test: Binding affinity towards human alpha-5-beta-3-gamma-2 GABA-A receptor using [3H]Ro-151788 expressed in L(tk-) cells. It counts as cell-based.

Test [5] deals with T4, GABA-A receptor; alpha-2/beta-3/gamma-2 (Homo sapiens, UniProt P18507+P28472+P47869).
T4 sequence (P18507 whole entry): T1 sequence (P18507 whole entry)
T4 sequence (P28472 whole entry): T1 sequence (P28472 whole entry)
T4 sequence (P47869 whole entry): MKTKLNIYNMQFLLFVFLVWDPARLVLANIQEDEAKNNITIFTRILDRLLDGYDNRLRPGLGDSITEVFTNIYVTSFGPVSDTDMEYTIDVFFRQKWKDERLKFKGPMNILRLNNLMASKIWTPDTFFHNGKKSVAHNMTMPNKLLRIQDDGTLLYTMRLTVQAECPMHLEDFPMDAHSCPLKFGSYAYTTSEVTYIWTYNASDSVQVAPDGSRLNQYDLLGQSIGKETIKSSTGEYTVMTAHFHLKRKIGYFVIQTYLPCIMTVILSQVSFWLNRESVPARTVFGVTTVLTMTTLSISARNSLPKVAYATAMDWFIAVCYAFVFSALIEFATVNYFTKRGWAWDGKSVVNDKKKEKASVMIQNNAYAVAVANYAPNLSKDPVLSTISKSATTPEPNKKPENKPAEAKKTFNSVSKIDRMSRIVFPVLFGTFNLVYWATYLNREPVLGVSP
In words: Binding affinity towards human gamma-aminobutyric-acid A receptor alpha-2-beta-3-gamma-2 using [3H]Ro-151788 expressed in L(tk-) cells. The test is classed as cell-based.

Test [6] concerns the target GABA-A receptor; alpha-3/beta-3/gamma-2 (Homo sapiens) (UniProt P18507+P28472+P34903). In words: Percent change in electrophysiological response in Xenopus oocytes expressing Alpha3-beta3-gamma2 GABA-A receptor. The note with it: Oocyte. It counts as functional, cell-based. The method in brief: as §1

Usually Ki stands for a dissociation constant, usually derived from enzyme kinetics or from competition with a known ligand. Low readings indicate tighter binding, high ones weaker binding. Turning to `Cc1cc(-c2nnc3c4c(c(OCc5ccccn5)nn23)C2CCC4C2)no1` (centres undefined), the inhibition constant (Ki) in test [1] is 57.7 nM; in test [2], 17.6 nM; in test [4], 5.5 nM; in test [5], 19.7 nM. Further, the Efficacy is -13% in test [3] and 0.6% in test [6].
Regarding `Cc1noc(-c2nnc3c4c(c(OCc5cccnc5)nn23)C2CCC4CC2)n1`, the Ki in test [1] amounted to 26.8 nM; in test [2], 4.2 nM; in test [4] it was 0.93 nM; in test [5], 5.7 nM.
With `Cc1cccc(COc2nn3c(-c4coc(C)n4)nnc3c3c2C2CCC3CC2)n1`, the Ki in test [1] amounted to 280 nM; in test [2], 46 nM; in test [4], 6.8 nM; in test [5] it was 57 nM.
`Cc1cccc(COc2nn3c(-c4nc(-c5ccccc5)no4)nnc3c3c2C2CCC3CC2)n1`: the Ki was over 1000 nM in test [1], 227 nM in test [2], 19.2 nM in test [4] and 203 nM in test [5].
`Cc1cccc(COc2nn3c(-c4cc(C)on4)nnc3c3c2C2CCC3C2)n1` (centres undefined): the Ki turned out to be 147 nM in test [1], 33.5 nM in test [2], 8.9 nM in test [4] and 38.4 nM in test [5]. The figures for the Efficacy in test [3] and in test [6] were -24% and 11%, respectively.
Consider `CCc1noc(-c2nnc3c4c(c(OCc5cccc(C)n5)nn23)C2CCC4CC2)n1`, for which the Ki in test [1] stood at 171 nM; in test [2] it was 21 nM; in test [4] it was 3.5 nM; in test [5], 34 nM.
`Cc1cccc(COc2nn3c(-c4csc(C)n4)nnc3c3c2C2CCC3CC2)n1`: the Ki in test [1] was over 1000 nM; in test [2], over 1000 nM; in test [4], 58 nM; in test [5] it was over 1000 nM.
For `Cc1nc(-c2nnc3c4c(c(OCc5cccc[n+]5[O-])nn23)C2CCC4CC2)[o+][n-]1`, the Ki in test [1] is 74.3 nM; in test [2] it was 14.7 nM; in test [4], 3.9 nM; in test [5], 15.4 nM.
With `Cc1noc(-c2nnc3c4c(c(OCc5ccccc5C#N)nn23)C2CCC4CC2)n1`, the Ki in test [1] was found to be 17.5 nM; in test [2], 1.7 nM; in test [4] it was 0.44 nM; in test [5], 2.9 nM. Also, the Efficacy in test [3] is -45%.
The like results for `Cc1noc(-c2nnc3c4c(c(OCc5ncc[nH]5)nn23)C2CCC4CC2)n1` were, in that order, 159 nM, 19.4 nM, 3.8 nM, 35.9 nM and -26%.
On to `Cc1cccc(COc2nn3c(-c4ccsc4)nnc3c3c2C2CCC3CC2)n1`, for which the Efficacy in test [3] amounted to 7%.
Regarding `Cc1cccc(COc2nn3c(-c4ccco4)nnc3c3c2C2CCC3CC2)n1`, the inhibition constant Ki in test [1] turned out to be 1000 nM; in test [2], 116 nM; in test [4], 13 nM; in test [5], 275 nM.
As for `Cc1cccc(COc2nn3c(-c4ccccn4)nnc3c3c2C2CCC3CC2)n1`, the Ki came out at 518 nM in test [1], 104 nM in test [2], 15.3 nM in test [4] and 227 nM in test [5].
The like results for `Cc1cccc(COc2nn3c(-c4nc(-c5ccncc5)no4)nnc3c3c2C2CCC3CC2)n1` were, in that order, over 1000 nM, 26.4 nM, 2.1 nM and 209 nM.
Consider `Cc1cccc(COc2nn3c(-c4nc(-c5cccnc5)no4)nnc3c3c2C2CCC3CC2)n1`, for which the Ki in test [1] was over 1000 nM; in test [2], 69.6 nM; in test [4], 3.3 nM; in test [5], 166 nM.
Turning to `Cc1cccc(COc2nn3c(-c4nc(C(C)C)no4)nnc3c3c2C2CCC3CC2)n1`, the Ki in test [1] is over 1000 nM; in test [2] it was 83.9 nM; in test [4], 6.5 nM; in test [5], 68.4 nM.
In the case of `Cc1cccc(COc2nn3c(-c4ncnn4C)nnc3c3c2C2CCC3CC2)n1`, the Ki is over 1000 nM in test [1], over 1000 nM in test [2], 253 nM in test [4] and over 1000 nM in test [5].
`Cc1cccc(COc2nn3c(-c4cccs4)nnc3c3c2C2CCC3CC2)n1`: the Ki worked out at 115 nM in test [1], 22 nM in test [2], 4 nM in test [4] and 66 nM in test [5].
Take `Cc1cccc(COc2nn3c(-c4ncn(C)n4)nnc3c3c2C2CCC3CC2)n1`: the Ki was over 1000 nM in test [1], over 1000 nM in test [2], 214 nM in test [4] and over 1000 nM in test [5].
Take `Cc1noc(-c2nnc3c4c(c(OCc5ccccn5)nn23)C2CCC4CC2)n1`: the Ki in test [1] was 28.2 nM; in test [2], 3.9 nM; in test [4] it was 0.77 nM; in test [5] it was 8.5 nM. Besides, the Efficacy in test [3] is -38%.
